For assay [1], the system named is Semliki Forest virus. The assay can be described thus: Effective dose administered intraperitoneally againist Forest virus infected mice. The class given is functional, organism-based. The method, boiled down:
(§1)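 Drug was suspended in 0.9% NaCl or in a carboxymethylcellulose/polysorbate 80/benzyl alcohol/NaCl vehicle. Deaths were recorded daily for 6 days, with 24 mice per group. The ED50 is the minimal dose protecting 50% of mice, calculated by probit analysis.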

For a further assay, the system named is Human alphaherpesvirus 1. In words: Intraperitoneal administration against herpes simplex virus type-1 (HSV-1) infected mice. It is filed as functional. In short, it runs like this: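 ICR or CD-1 mice got drug ip in saline as the total daily dose (mg/kg/day). It was split into doses at -40, -28, -20, -3 and +3 h relative to ip inoculation with 5.6×10^4 pfu HSV-1. Mice were followed for 22 days, 15/group. Protection index = (control mortality − treated mortality)/control mortality; >0.25 counted active. Only the lowest protective dose is recorded.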

For assay [2], the system named is Semliki Forest virus. In words: Antiviral activity against Forest virus (SFV). It is filed as functional. In short, it runs like this: (§2)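 ICR or CD-1 mice of both sexes got one drug dose by the route in the line (ip, po or sc). The drug was a suspension in 0.9% NaCl or in a CMC/polysorbate 80/benzyl alcohol/NaCl vehicle. […] Deaths were recorded daily for 6 days, 24 mice/group. ED50 is the minimal dose protecting 50% of mice, by probit analysis.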

For assay [3], the system named is Semliki Forest virus. The assay can be described thus: Effective dose administered perorally against Forest virus infected mice. It is filed as functional, organism-based. The method, boiled down:
as §1

The subject of assay [4] is Semliki Forest virus. The assay can be described thus: Effective dose administered subcutaneously against Forest virus infected mice. It is filed as functional, organism-based. The method, boiled down: as §1
For assay [5], the system named is Vesicular stomatitis virus. The assay can be described thus: Evaluation for serum interferon response from a single 800 mg/kg intraperitoneal administration in vesicular stomatitis virus on […] cells. It is filed as functional. The method, boiled down:
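Mice got a single ip 800 mg/kg dose. Blood was drawn 3, 6, 8 and 12 h later from five mice per group and pooled. Interferon titer was measured by plaque reduction with vesicular stomatitis virus on L929 cells. Titer is the reciprocal serum dilution cutting plaques by 50% versus untreated cultures. Peak response within 24 h was banded: ≥2000, ~500-1000, ~50-500, ~10-50 U/mL.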

Assay [6] has as its system Semliki Forest virus. In words: Effective dose administered perorally againist Forest virus infected mice. The note with it: po. The class given is functional. The method, boiled down: as §2
Assay [7] relates to Semliki Forest virus. In words: Effective dose administered subcutaneously againist Forest virus infected mice. The class given is functional. The note with it: sc. In short, it runs like this:
as §2

The source made the active and inactive calls. No cut-off for these calls is given here.

These results are taken from ChEMBL document CHEMBL1123103, “Pyrimidinones. 1. 2-Amino-5-halo-6-aryl-4(3H)-pyrimidinones. Interferon-inducing antiviral agents” (1985).

Broadly, the ED50 is the dose at which the effect has come halfway, by size or by number of responders. On to `Nc1nc(O)c(Br)c(-c2c(F)ccc(F)c2F)n1`, for which the ED50 entry with Semliki Forest virus [1] is “inactive”. For the same molecule, in the assay on Human alphaherpesvirus 1, the Protection index is recorded as 0.
Regarding `Nc1nc(O)c(Br)c(-c2ccc(OCc3ccccc3)cc2)n1`, the ED50 entry in the assay on Semliki Forest virus [1] is “inactive”.
Consider `COc1cccc(-c2nc(N)nc(O)c2Cl)c1OC`, for which the ED50 result in the assay with Semliki Forest virus [1] was “inactive”.
`COc1ccc(-c2nc(N)nc(O)c2Br)cc1` had a median effective dose (ED50) in the assay with Semliki Forest virus [2] of over 400 mg/kg. In addition, the ED50 entry with Semliki Forest virus [3] and in the assay with Semliki Forest virus [4] was “inactive” in each case.
As for `Nc1nc(O)c(Br)c(-c2c(F)cc(F)cc2F)n1`, the ED50 entry in the assay with Semliki Forest virus [1] is “inactive”. The molecule further showed a Protection index in the assay with Human alphaherpesvirus 1 of 0.
In turn, `Nc1nc(O)c(Cl)c(-c2cccc(Cl)c2)n1` gave an IFN in assay [5] of 50 units/mL. Also, the ED50 in the assay with Semliki Forest virus [2] was 135 mg/kg; in the assay on Semliki Forest virus [6], over 400 mg/kg; with Semliki Forest virus [7] it was over 400 mg/kg. Also, the Protection index with Human alphaherpesvirus 1 turned out to be 0.86.
As for `Nc1nc(O)c(Br)c(-c2ccncc2)n1`, the ED50 in the assay on Semliki Forest virus [2] is over 400 mg/kg. Also, the ED50 result with Semliki Forest virus [3] and in the assay on Semliki Forest virus [4] was “inactive” throughout. In the assay on Human alphaherpesvirus 1, this molecule yielded a Protection index of 0.
Take `Nc1nc(O)c(Br)c(-c2cccc(Cl)c2)n1`: the IFN result in assay [5] is listed as “>=2000 ml”. The ED50 with Semliki Forest virus [2] is 30 mg/kg; in the assay with Semliki Forest virus [6] it was over 400 mg/kg; in the assay on Semliki Forest virus [7], 300 mg/kg. The same molecule displayed a Protection index in the assay on Human alphaherpesvirus 1 of 0.78.
With `COc1cccc(-c2nc(N)nc(O)c2Br)c1OC`, in the assay with Semliki Forest virus [1], the ED50 entry was “inactive”.
As to `COc1ccc(-c2nc(N)nc(O)c2I)cc1`, the ED50 in the assay with Semliki Forest virus [2] was over 400 mg/kg. Besides, the ED50 result in the assay with Semliki Forest virus [3] and in the assay with Semliki Forest virus [4] was “inactive” in each case.
In turn, `Nc1nc(O)c(I)c(-c2ccccc2)n1` displayed an IFN in assay [5] of 50 units/mL. The results for the ED50 with Semliki Forest virus [2], in the assay on Semliki Forest virus [6] and with Semliki Forest virus [7] were 50 mg/kg, over 400 mg/kg and 25 mg/kg, respectively. In addition, the Protection index in the assay with Human alphaherpesvirus 1 was 0.86.
Take `Nc1nc(O)c(Br)c(-c2ccc3ccccc3c2)n1`: in the assay with Semliki Forest virus [2], the ED50 is over 400 mg/kg. The ED50 result in the assay with Semliki Forest virus [3] and in the assay on Semliki Forest virus [4] was “inactive” throughout.
Consider `Nc1nc(O)c(Cl)c(-c2ccc(OCc3ccccc3)cc2)n1`, for which the ED50 result in the assay with Semliki Forest virus [1] was “inactive”.
As to `Nc1nc(O)c(Cl)c(-c2ccccc2)n1`, in assay [5], the IFN result was “>=2000 ml”. The ED50 in the assay on Semliki Forest virus [2] is 100 mg/kg; in the assay on Semliki Forest virus [6] it was 90 mg/kg; with Semliki Forest virus [7] it was 105 mg/kg. The Protection index in the assay on Human alphaherpesvirus 1 is reported as 0.62.
Consider `Nc1nc(O)c(Cl)c(-c2cccc(I)c2)n1`, for which the ED50 result in the assay with Semliki Forest virus [1] was “inactive”.
With `Nc1nc(O)c(Br)c(-c2ccc(O)cc2)n1`, the ED50 in the assay with Semliki Forest virus [2] is over 400 mg/kg. Besides, the ED50 entry in the assay with Semliki Forest virus [3] and in the assay with Semliki Forest virus [4] was “inactive” in each case.
On to `Nc1nc(O)c(Br)c(-c2cc(Br)c(O)c(Br)c2)n1`, for which the ED50 entry in the assay on Semliki Forest virus [1] is “inactive”.
With `COc1cccc(-c2nc(N)nc(O)c2I)c1OC`, the ED50 result with Semliki Forest virus [1] is “inactive”.
As for `Nc1nc(O)c(Br)c(-c2ccccc2O)n1`, the ED50 result in the assay with Semliki Forest virus [1] is “inactive”.
Consider `Nc1nc(O)c(I)c(-c2c(F)cc(F)cc2F)n1`, for which the ED50 entry in the assay with Semliki Forest virus [1] is “inactive”. Further, the Protection index with Human alphaherpesvirus 1 is given as 0.
The like results for `N#Cc1ccc(-c2nc(N)nc(O)c2I)cc1` were, in that order, “inactive” and 0.
As for `Nc1nc(O)c(Cl)c(-c2ccc(O)cc2)n1`, in the assay with Semliki Forest virus [2], the ED50 is over 400 mg/kg. The ED50 result with Semliki Forest virus [3] and with Semliki Forest virus [4] was “inactive” in each case.
For `Nc1cccc(-c2nc(N)nc(O)c2Br)c1`, the ED50 entry with Semliki Forest virus [1] was “inactive”.
As for `Nc1nc(O)c(I)c(-c2ccoc2)n1`, the median effective dose (ED50) in the assay on Semliki Forest virus [2] is over 400 mg/kg. Also, the ED50 entry with Semliki Forest virus [3] and in the assay with Semliki Forest virus [4] was “inactive” each time.
Turning to `Nc1nc(O)c(I)c(-c2ccc(Cl)c(Cl)c2)n1`, in assay [5], the IFN entry is listed as “>=2000 ml”. For the same molecule, the ED50 with Semliki Forest virus [2] was 115 mg/kg; in the assay on Semliki Forest virus [6], over 400 mg/kg; in the assay with Semliki Forest virus [7], 240 mg/kg. The molecule further displayed a Protection index in the assay on Human alphaherpesvirus 1 of 0.36.
`Nc1nc(O)c(Br)c(-c2cccc(O)c2)n1`: in the assay on Semliki Forest virus [1], the ED50 result was “inactive”. The same molecule had a Protection index in the assay with Human alphaherpesvirus 1 of 0.
